Assay outcomes deposited in PubChem BioAssay by Broad Institute.
Dyrk1A ADPGlo – rat Dyrk1A kinase inhibitors, primary screen, biochemical, single point, plate reader; 310,000 compounds, 0.43% hits; inhibition, % at 12.5 µM; ADP-Glo luminescence, NFATc1 peptide; in the data active means inhibition above about 50%;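 further: plate controls were vehicle with enzyme for no effect and no enzyme for full effect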
CAL PDZ FP-1 – untagged CAL PDZ binding inhibitors, primary screen, biochemical, fluorescence polarization, HTS | 300,000 compounds, 0.92% hits | inhibition, % at 24.9 µM | Golgi-associated PDZ and coiled-coil motif-containing protein (Homo sapiens), Q9HD26 | purified CAL PDZ, TMR-peptide fluorescence polarization, 1 h;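 active means mean inhibition of at least 30% with at least half of replicates also reaching 30%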;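 further: 0% = DMSO neutral control and 100% = excess unlabeled competitor peptide PRC23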
CAL PDZ FP-2 – CAL PDZ peptide-binding inhibitors, primary screen, biochemical, fluorescence polarization, Cer-tagged CAL PDZ, HTS. inhibition, % at 20 µM. 330,000 compounds, 0.02% hits. purified CAL PDZ, TMR-peptide fluorescence polarization, 1 h. AID 504414, 2011. Golgi-associated PDZ and coiled-coil motif-containing protein (Homo sapiens), Q9HD26;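 active means highest replicate inhibition of at least 40%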;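 further: plate controls were DMSO neutral control wells for no effect and unlabeled competitor peptide control wells for full effect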
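material = purified tagged CAL PDZ domain construct (CerCALP) | buffer or medium = sodium phosphate/NaCl buffer pH 7.4 with TCEP, IgG, Thesit | reagent = TMR-labelled reporter peptide T*-PRC34 bound in PDZ groove | incubation = 1 h room-temperature incubation prior to read | measured by = fluorescence polarization (mP) | evaluation = percent inhibition from loss of millipolarization | control set = unlabelled peptide and DMSO controls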
dFosB activator – activators of delta FosB homodimer, primary screen, biochemical, fluorescence polarization, TAMRA-CDK5 oligo, single point | purified delta FosB; percent of positive-control signal above neutral wells | activation, % at 25 µM | 340,000 compounds, 0.99% hits | AID 493131, 2011;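 active means mean activation above about 17%, with every replicate also reaching it, limit read from the data, passing the limit was not always enough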
CDK5 p35 inh – inhibitors of human CDK5/p35 kinase, primary screen, biochemical, single concentration; 330,000 compounds, 0.01% hits; Cyclin-dependent kinase 5 (Homo sapiens) + Cyclin-dependent kinase 5 activator 1 (Homo …; inhibition, % at 10 µM; Recombinant CDK5/p35, ADP-Glo luminescence, 60 min;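 active means highest replicate inhibition of at least 50% and at least 75% of replicates reaching 50%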;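 further: plate controls were DMSO neutral control for no effect and GW8510 at 10 µM for full effect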
Rtt109 Vps75 – inhibitors of C. albicans Rtt109/Vps75 HAT, primary screen, biochemical, ThioGlo CoA-SH fluorescence, plate reader. 330,000 compounds, 0.16% hits. AID 540336, 2011. Histone acetyltransferase RTT109 (Candida albicans (strain SC5314 / ATCC MYA-2876)), …. inhibition, % at 34.9 µM. purified Rtt109/Vps75, 4 h;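 active means inhibition of at least 50% in every replicate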
Target sequence (Q5AAJ8 whole entry, looked up): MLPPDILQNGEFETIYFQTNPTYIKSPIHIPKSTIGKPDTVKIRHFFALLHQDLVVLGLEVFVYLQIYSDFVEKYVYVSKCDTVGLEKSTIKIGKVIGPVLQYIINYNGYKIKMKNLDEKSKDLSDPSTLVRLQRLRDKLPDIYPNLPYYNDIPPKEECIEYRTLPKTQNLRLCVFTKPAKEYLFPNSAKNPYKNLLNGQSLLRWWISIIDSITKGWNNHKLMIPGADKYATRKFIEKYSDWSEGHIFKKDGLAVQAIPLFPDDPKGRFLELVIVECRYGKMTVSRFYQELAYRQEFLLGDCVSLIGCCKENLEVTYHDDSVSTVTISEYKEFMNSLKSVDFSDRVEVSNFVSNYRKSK
Active calls of the source: *. Shown are actives, neighbours in structure and some others; about 2.2% of the full set was active somewhere.

Results for CCOC(=O)C1=C(C)N=c2s/c(=C/c3ccc(OCC(=O)O)cc3)c(=O)n2C1c1cc(OC)c(OC)c(OC)c1 (stereo not given) ?
Dyrk1A ADPGlo: 5; CAL PDZ FP-2: -1; dFosB activator: -7; CDK5 p35 inh: 3; Rtt109 Vps75: 68*

Results for OC(COCCC12CC3CC(CC(C3)C1)C2)CN1CCCC1 (stereo not given) ?
Dyrk1A ADPGlo: 15; CAL PDZ FP-1: -2; CAL PDZ FP-2: 0; dFosB activator: -3; CDK5 p35 inh: 0; Rtt109 Vps75: 17

How did O=C1OC(CO)CN1Cc1ccccc1 (stereo not given) do in these assays?
Dyrk1A ADPGlo: 0; CAL PDZ FP-1: 58*; dFosB activator: -1; CDK5 p35 inh: 0; Rtt109 Vps75: 0

What do the screens show for `CCN(CC)CCCC(C)NC(=O)c1cccc(S(=O)(=O)N2CCc3ccccc32)c1` (stereo not given)?
Dyrk1A ADPGlo: 1; CAL PDZ FP-1: 3; CAL PDZ FP-2: -2; dFosB activator: -10; CDK5 p35 inh: 0; Rtt109 Vps75: 1

What do the screens show for `CCCNc1c(NS(=O)(=O)c2ccc(C(C)(C)C)cc2)c(=O)oc2ccccc12`?
Dyrk1A ADPGlo: 2; CAL PDZ FP-1: 3; CAL PDZ FP-2: 1; dFosB activator: 3; CDK5 p35 inh: 1; Rtt109 Vps75: -8

Results for COc1ccc(NS(=O)(=O)c2ccc(O)c(C(=O)OCC(=O)N3CCCCC3)c2)cc1 ?
Dyrk1A ADPGlo: 1; CAL PDZ FP-1: 39*; CAL PDZ FP-2: -1; dFosB activator: -2; CDK5 p35 inh: -1; Rtt109 Vps75: 1

How did Cc1ccc(NC(=O)Nc2ccc(Cl)cc2)c(Br)c1 do in these assays?
Dyrk1A ADPGlo: -2; CAL PDZ FP-1: -6; CAL PDZ FP-2: 0; dFosB activator: 3; CDK5 p35 inh: -2; Rtt109 Vps75: -4

What do the screens show for `Cc1ccc(NC(=O)Cn2cc(C=O)c3ccccc32)cc1C`?
Dyrk1A ADPGlo: -6; CAL PDZ FP-1: -2; dFosB activator: 20*; CDK5 p35 inh: 1; Rtt109 Vps75: 7

What do the screens show for `COC(=O)CNc1cccc(C(F)(F)F)c1`?
Dyrk1A ADPGlo: -1; CAL PDZ FP-1: 75*; CAL PDZ FP-2: 17; dFosB activator: -5; CDK5 p35 inh: 0; Rtt109 Vps75: -3

Results for COc1cc2c(cc1OC)C(c1cc3cc4c(cc3[nH]c1=O)OCO4)N(C(=O)C1CC1)CC2 (stereo not given) ?
Dyrk1A ADPGlo: 4; CAL PDZ FP-1: -1; CAL PDZ FP-2: -2; dFosB activator: 4; CDK5 p35 inh: 0; Rtt109 Vps75: -1

What do the screens show for `COc1cc(OC)cc(C(=O)NCC2CCCN(C(=O)c3csc(C)n3)C2)c1` (stereo not given)?
Dyrk1A ADPGlo: -1; CAL PDZ FP-1: -2; CAL PDZ FP-2: -2; dFosB activator: -5; CDK5 p35 inh: 0; Rtt109 Vps75: -3

What do the screens show for `O=c1cc(Cl)nc2ccccn12`?
Dyrk1A ADPGlo: 0; CAL PDZ FP-1: 38*; CAL PDZ FP-2: 0; dFosB activator: 2; CDK5 p35 inh: -1; Rtt109 Vps75: -2

How did COc1ccccc1Oc1nc([N+](=O)[O-])nn1CC(N)=O do in these assays?
CAL PDZ FP-1: -4; CAL PDZ FP-2: 0; dFosB activator: 1; CDK5 p35 inh: 1; Rtt109 Vps75: -4

How did CC12CCC(=O)N1C(C(=O)N1CCN(c3cccc(Cl)c3)CC1)CS2 (stereo not given) do in these assays?
Dyrk1A ADPGlo: -5; CAL PDZ FP-1: 80*; CAL PDZ FP-2: 0; dFosB activator: -1; CDK5 p35 inh: 1; Rtt109 Vps75: -3

Results for CC(C)[C@H](NC(=O)c1ccco1)C(=O)OCC(=O)Nc1ccc(Cl)c(S(=O)(=O)N(C)C)c1 ?
Dyrk1A ADPGlo: -2; CAL PDZ FP-1: 2; CAL PDZ FP-2: -3; dFosB activator: -13; CDK5 p35 inh: -1; Rtt109 Vps75: -4

Results for COc1ccc(OC)c(NC(=O)COC(=O)CCNc2ccccc2OC)c1 ?
CAL PDZ FP-1: -1; CAL PDZ FP-2: 0; dFosB activator: 1; CDK5 p35 inh: 1; Rtt109 Vps75: 5

What do the screens show for `CCc1ccc2ncc(S(=O)(=O)c3ccc(C)c(C)c3)c(N3CCCC3)c2c1`?
Dyrk1A ADPGlo: -3; CAL PDZ FP-1: -4; CAL PDZ FP-2: -2; dFosB activator: -14; CDK5 p35 inh: -2; Rtt109 Vps75: 3

What do the screens show for `Cc1ccc(C2=NN(CCC(=O)NCCCN3CCOCC3)C(=O)CC2)cc1`?
Dyrk1A ADPGlo: -2; CAL PDZ FP-1: -3; CAL PDZ FP-2: -1; dFosB activator: -3; CDK5 p35 inh: -1; Rtt109 Vps75: -7

How did O=C(CSc1cn[nH]n1)Nc1cccc(C(=O)O)c1 do in these assays?
Dyrk1A ADPGlo: -3; CAL PDZ FP-1: -3; CAL PDZ FP-2: 0; dFosB activator: 5; CDK5 p35 inh: 2; Rtt109 Vps75: 81*

Results for Cc1nnc(SC2CC(=O)N(c3ccccc3)C2=O)s1 (stereo not given) ?
Dyrk1A ADPGlo: 3; CAL PDZ FP-1: 1; CAL PDZ FP-2: -3; dFosB activator: 8; CDK5 p35 inh: 0; Rtt109 Vps75: 100*

What do the screens show for `COC(=O)c1ccc(C2c3[nH]c4ccccc4c3C[C@H]3C(=O)N(C4CCN(Cc5ccccc5)CC4)CC(=O)N23)cc1` (stereo not given in full)?
Dyrk1A ADPGlo: -5; CAL PDZ FP-1: 0; CAL PDZ FP-2: 1; dFosB activator: 55*; CDK5 p35 inh: 0; Rtt109 Vps75: -5

What do the screens show for `O=C(CN1CCN(C(=O)c2ccco2)CC1)Nc1ccccc1`?
Dyrk1A ADPGlo: 2; CAL PDZ FP-1: -5; CAL PDZ FP-2: -1; dFosB activator: 2; CDK5 p35 inh: 0; Rtt109 Vps75: 6
